Screens deposited in PubChem by several laboratories.
hERG protect = hERG rescue from dofetilide block, primary screen, cell-based, CHO-hERG, FluxOR thallium flux, dofetilide IC70 | Voltage-gated inwardly rectifying potassium channel KCNH2 (Homo sapiens), Q12809 | dofetilide IC70 present | activation (rescue from dofetilide block), less the hit threshold, % at 10 µM | 310,000 compounds, 0.51% hits;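 active = activation above the mean of controls blocked by dofetilide plus 5 SD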;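 note: thallium influx through hERG after potassium depolarization seen as dye fluorescence rise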
KCNK3 block = human KCNK3 channel inhibitors, primary screen, CHO cells, FluxOR thallium flux, B-score | FluxOR fluorescence; hits give low values | B-score at 10 µM | Potassium channel subfamily K member 3 (Homo sapiens), O14649 | AID 602410, 2012 | 340,000 compounds, 0.84% hits;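 active = B-score under library mean minus 4 SD, starting fluorescence ratio at most library mean plus 5 SD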;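 note: more negative B-score means stronger inhibition of thallium flux through KCNK3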
KCC2 mod = KCC2 cotransporter modulators, thallium flux, primary screen, cell-based, HEK293 KCC2, FluoZin-2 fluorescence, MLSMR | 190,000 compounds, 2.2% hits | KCC2 cells, thallium flux FluoZin-2 fluorescence | Solute carrier family 12 member 5 (Homo sapiens), Q9H2X9 | B-score of Tl+ flux slope (higher = more flux/activation; lower = inhibition) at 10 µM;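 active = thallium flux slope and its plate-corrected score both differing from the plate sample mean at a set confidence after two filtering rounds, in either direction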;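 note: slope of fluorescence scaled to starting intensity during 10 to 20 s after thallium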
KCNQ1 pot = potentiators or activators of KCNQ1 channel, primary screen, cell-based, thallium flux, high-throughput. Potassium voltage-gated channel subfamily KQT member 1 (Homo sapiens), P51787. 310,000 compounds, 0.35% hits. B-score at 10 µM. CHO-K1 KCNQ1, thallium flux FluxOR fluorescence; hits give high values;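 active = fluorescence ratio B-score, a plate-corrected score, at least three library SD, with initial intensity B-score within 5 SD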
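assay system = KCNQ1-transfected CHO-K1 cells | medium = assay buffer with matched DMSO | probe or stimulus = depolarizing K+/Tl+ stimulus, K2SO4 and Tl2SO4 each 12.5 mM in 5x stock | dosing = single dose | incubation = dye 90 min, compound 20 min, room temperature | detection = kinetic FluxOR fluorescence, 10 s baseline plus 110 s post-stimulus | evaluation = ratio B score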
KCNQ1 block = inhibitors of human KCNQ1 channel, primary screen, cell-based, thallium flux, high-throughput; B-score at 10 µM; CHO-K1 KCNQ1, FluxOR thallium flux fluorescence; hits give high values; 310,000 compounds, 1.3% hits; Potassium voltage-gated channel subfamily KQT member 1 (Homo sapiens), P51787;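 active = compounds whose thallium flux B-score, printed positive for inhibition, exceeds three library SD while starting fluorescence stays within three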;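 note: channel opened by potassium depolarization with thallium stimulus after 20 min compound exposure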
KCNK9 inh = KCNK9 potassium channel inhibitors, primary screen, HEK293 cells, thallium flux | AID 488922, 2010 | B-score at 10 µM | 310,000 compounds, 1.2% hits | FluxOR thallium flux fluorescence; hits give low values | Potassium channel subfamily K member 9 (Homo sapiens), Q9NPC2;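 active = ratio B-score over 3 SD below the library mean, with starting fluorescence within 5 SD of its mean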;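 note: negative B-score means less thallium flux so channel inhibition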
Target sequence (Q9NPC2 whole entry, looked up): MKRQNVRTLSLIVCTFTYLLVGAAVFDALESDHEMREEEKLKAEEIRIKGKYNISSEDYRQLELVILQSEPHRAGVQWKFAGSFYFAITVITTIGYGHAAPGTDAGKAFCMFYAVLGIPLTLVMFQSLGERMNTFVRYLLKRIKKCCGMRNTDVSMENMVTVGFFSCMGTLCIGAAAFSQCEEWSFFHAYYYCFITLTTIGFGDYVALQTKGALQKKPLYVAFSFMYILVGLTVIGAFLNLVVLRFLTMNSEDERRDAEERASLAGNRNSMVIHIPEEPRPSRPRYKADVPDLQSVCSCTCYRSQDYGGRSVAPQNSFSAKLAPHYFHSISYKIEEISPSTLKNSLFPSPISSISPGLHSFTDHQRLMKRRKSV
KCNK9 block conf = KCNK9 potassium channel inhibitors, confirmation, HEK293 cells, thallium flux, duplicate | shares compounds with KCNK9 inh | inhibition, % at 10 µM | AID 492992, 2010 | FluxOR thallium flux fluorescence | 4,900 compounds, 43% hits;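 active = thallium signal inhibited by more than 5 SD of the compound-free buffer control wells, on both duplicate plates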;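 note: 0% = assay buffer control wells without compound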
Kir21 sel = mouse Kir2.1 channel inhibition, confirmation, selectivity assay for KCNK9 modulator project, cell-based, HEK293, thallium flux; shares compounds with KCNK9 inh; Kir2.1 cells, FluxOR thallium flux fluorescence; inhibition, % at 10 µM; 4,900 compounds, 4% hits; AID 492993, 2010;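 active = thallium signal drop more than 5 SD beyond the mean of the no-compound control wells, seen in both duplicate plates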;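 note: signal is fluorescence rise after thallium addition divided by baseline fluorescence; plate controls were assay buffer only for no effect and full block by chlorpromazine control for full effect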
KCNK9 uninduced = thallium flux in non-induced HEK293 cells, confirmation, counter-screen for KCNK9 inhibitor project, cell-based, second counter screen, non-induced KCNK9-HEK293; AID 492997, 2010; shares compounds with KCNK9 inh; FluxOR thallium flux; inhibition, % at 10 µM; 4,900 compounds, 40% hits;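 active = thallium signal drop beyond 5 SD of the untreated control mean, on both duplicate plates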;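 note: plate controls were buffer only IC0 wells for no effect and SID17386958 at its maximal inhibitory level for full effect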
The depositor's hits bear a star; i = inactive; x = no result shown. Hits are enriched below; roughly 4.1% of the tested compounds scored in any of these assays.

SMILES	hERG protect	KCNK3 block	KCC2 mod	KCNQ1 pot	KCNQ1 block	KCNK9 inh	KCNK9 block conf	Kir21 sel	KCNK9 uninduced
CN(C)c1ccc(N=Nc2ccccc2C(=O)OCC(=O)N2CCCCCC2)cc1	-2.0	i	-1.31	i	i	i	x	x	x
CCCCN(CC)c1nc(N)c(C#N)c(CC#N)c1C#N	-7.1	i	-0.638	i	i	-11.3*	33.0%*	i	31.5%*
Cc1cc(C(=O)COC(=O)C2CCN(C(=O)c3ccc(Cl)cc3)CC2)c(C)n1CC1CCCO1 (stereo not drawn)	-15.2	i	-0.255	i	i	i	i	i	i
Cn1cnc([N+](=O)[O-])c1SCC(=O)NN	-12.3	i	0.401	i	i	i	x	x	x
COc1ccc(NC(=O)CN2C(=O)NC(c3ccccc3)(c3ccccc3)C2=O)cc1OC	-2.0	i	x	i	i	-16.2*	i	i	i
O=C(Sc1ccc(Cl)cc1)c1cccc(Cn2cc(C(F)(F)F)ccc2=O)c1	-2.4	i	0.405	i	i	-13.6*	34.5%*	i	34.5%*
S=c1nc(C2COc3ccccc3O2)[nH][nH]1 (stereo not drawn)	-5.8	i	0.0461	i	i	i	i	i	i
CCc1ccc(NC(=O)c2ccc(S(=O)(=O)NCc3cccnc3)cc2)cc1	-4.1	i	x	i	i	i	x	x	x
CCOc1ccccc1OCCN1CCC(Cc2ccccc2)CC1	-12.1	i	0.933	i	i	i	i	i	i
CCCC[C@@H]1C[C@H]1[C@@H](NC(=O)c1cccs1)c1ccc(Cl)cc1	-22.8	x	-0.221	i	10*	-10.6*	52.0%*	i	50.5%*
Cc1cccc(NC(=O)NNC(=O)COc2ccc(Cl)cc2)c1	-7.2	i	-0.18	i	i	i	x	x	x
COC(=O)c1cc(=O)n(CCc2ccccc2F)c(=Nc2ccc(F)c(Cl)c2)s1	-3.0	i	0.631	i	i	-14*	44.0%*	i	36.0%*
Cc1cc(C)nc(N/C(=N\S(=O)(=O)Cc2ccccc2)Nc2ccc(F)c(Cl)c2)n1	-3.8	i	3.2	i	i	-12.8*	i	i	i
CC1CCCN(S(=O)(=O)c2ccc([N+](=O)[O-])cc2)C1 (stereo not drawn)	-3.6	i	x	i	i	i	x	x	x
CC1CCN(c2ccccc2NC(=O)c2cc([N+](=O)[O-])ccc2N2CCOCC2)CC1	-12.6	i	x	i	8*	-9.82*	30.5%*	i	30.0%*
O=C(Nc1cn(-c2ccccc2)nc1-c1ccc(Cl)cc1)c1ccccc1	-14.0	i	0.385	i	i	-9.22*	50.5%*	i	42.5%*
COc1ccccc1NC(=O)C12CC3CC(C1)CC(c1ccc(C)cc1)(C3)C2	-12.0	i	1.54	i	i	i	i	i	i
CCCCn1c(NCc2ccccn2)nc2ccccc21	-4.9	i	-0.816	i	i	i	x	x	x
NCCCCC(N)c1cn([C@@H](CCC(=O)O)C(=O)N2CCNCC2)nn1 (stereo partly drawn)	x	i	x	x	x	x	x	x	x
COc1ccccc1-c1nnc(SC/C(O)=C(\C#N)c2nc3ccccc3[nH]2)n1C1CCCCC1	-3.6	i	-1.38	i	i	-12*	72.5%*	i	i
O=C(c1cccc(C(F)(F)F)c1)C1CCCN(Cc2cccn2-c2ncccn2)C1 (stereo not drawn)	-23.7	i	-0.976	i	i	i	i	i	i
CC1CCN(Cc2c(C(=O)N/N=C/c3ccc(C(C)(C)C)cc3)nnn2-c2nonc2N)CC1	-8.9	i	x	i	i	i	i	i	i
Cc1nn(-c2ccccc2)c(N)c1Sc1ccc([N+](=O)[O-])cc1	-16.3	i	-0.638	i	i	-13.1*	73.0%*	i	33.5%*
CCOc1ccccc1C(=O)Nc1ccc(C(=O)c2ccccc2)cc1	-10.1	i	x	i	i	-12.6*	75.5%*	i	31.5%*
CSc1ncccc1C(=O)Nc1cccc(C)n1	-3.6	i	x	i	i	i	x	x	x
SMILES	hERG protect	KCNK3 block	KCC2 mod	KCNQ1 pot	KCNQ1 block	KCNK9 inh	KCNK9 block conf	Kir21 sel	KCNK9 uninduced
CC(C)(C)c1cc(-c2csc(Nc3ccccc3)[n+]2Cc2ccc(C(=O)O)cc2)cc(C(C)(C)C)c1O	-9.6	i	-1.78	15*	i	i	i	i	i
Cc1nn(-c2ccccc2)c(N)c1N=Nc1ccc(Cl)cc1	-11.5	i	0.0638	i	i	i	x	x	x
O=C(Nc1cccc(-c2nnc(-c3ccccc3)o2)c1)c1ccc(Br)o1	-2.5	i	x	i	i	-19.8*	44.0%*	i	i
O=C(CC12CC3CC(CC(C3)C1)C2)NC(=S)NCc1ccco1	-25.8	i	0.492	i	6*	i	i	i	i
O=S(=O)(NCC(c1ccco1)N1CCN(c2ccccc2)CC1)c1ccc(F)cc1 (stereo not drawn)	-8.7	i	-0.183	i	i	i	x	x	x
Cc1ccc2c(CN3CCN(Cc4ccccc4)CC3)cc(=O)oc2c1C	-6.8	i	x	i	i	i	i	i	i
Cc1nc2nc(SCC(=O)NCCCN3CCCCCC3)nn2c(C)c1Cc1ccccc1Cl	-2.4	i	x	i	i	i	x	x	x
O=S(=O)(Nc1nc2ccccc2nc1N1CCc2ccccc2C1)c1ccc(Cl)cc1	-11.1	i	3.18	i	i	-12.3*	46.0%*	i	i
Cc1ccc(C)c(C(=O)COC(=O)c2ccc(Br)o2)c1	-7.8	i	x	i	i	-8.7*	36.5%*	i	i
